Screens: PubChem, Johns Hopkins Ion Channel Center
MrgX1 PAM = allosterically activates human MrgX1 receptor signaling | B-score at 10 µM | AID 588675 | 310,000 tested, 0.63% active | MrgX1-HEK293, Fluo-4 calcium flux, FDSS; hits give high values | Q96LB2;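 active = plate-corrected calcium response at least 3 library SD above typical, normal starting fluorescence, not activating the receptor alone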;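 also: compound read alongside a low EC10 to EC30 dose of BAM8-22 agonist; peak minus trough fluorescence over baseline measured at the second addition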
Target sequence (Q96LB2 whole entry, looked up): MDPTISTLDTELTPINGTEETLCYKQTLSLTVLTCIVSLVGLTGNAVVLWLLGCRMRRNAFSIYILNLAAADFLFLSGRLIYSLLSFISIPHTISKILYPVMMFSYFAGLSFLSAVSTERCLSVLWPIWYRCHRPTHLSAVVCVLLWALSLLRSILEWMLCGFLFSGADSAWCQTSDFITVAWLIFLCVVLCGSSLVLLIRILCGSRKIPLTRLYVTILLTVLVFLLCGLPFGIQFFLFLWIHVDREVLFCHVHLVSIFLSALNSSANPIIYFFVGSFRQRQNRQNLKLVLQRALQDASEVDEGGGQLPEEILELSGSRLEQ
MrgX1 agonist = agonists of human MrgX1 receptor | 310,000 tested, 0.44% active | B-score at 10 µM | MrgX1-HEK293 cells, Fluo-4 calcium fluorescence, agonist mode; hits give high values | Q96LB2;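 active = calcium response B-score plate-corrected fluorescence ratio at least 3 library SD, with starting fluorescence B-score inside 5 SD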
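System: HEK293 cells stably expressing human MrgX1 receptor; Dosing: test compound in the initial addition of three; Schedule: overnight plating, then 30 min 37 °C plus 30 min room-temperature dye loading; Detection: kinetic calcium dye fluorescence, Fluo-4 NW; Controls: per-plate positive and negative controls for Z′ factor.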
MrgX1 antag = human MrgX1 receptor antagonism, primary screen | 310,000 tested, 1.3% active | B-score at 10 µM | MRGX1-HEK293 calcium flux, Fluo-4, BAM8-22 antagonism; hits give low values | AID 588676;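 active = calcium-response B-score plate-corrected more than 3 library SD below zero, starting fluorescence within 5 deviations, no agonist response on first addition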;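 also: peak minus trough fluorescence over baseline after final BAM8-22 challenge near maximal dose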
RGS4 block = human RGS4 inhibition; P49798; HEK293 M3R/RGS4 inducible, Fluo-4 calcium flux; hits give high values; triggered by carbachol at its EC20; B-score at 10 µM; 310,000 tested, 0.45% active;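 active = B-score, a plate-corrected calcium signal, over three deviations above library mean, with baseline fluorescence within five deviations of library mean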;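 also: RGS4 expression induced by doxycycline in cells with stable M3 receptor; B-score is computed from the integrated fluorescence ratio over baseline after carbachol; higher B-score means a larger calcium signal and so more RGS4 inhibition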
Target sequence (P49798 whole entry, looked up): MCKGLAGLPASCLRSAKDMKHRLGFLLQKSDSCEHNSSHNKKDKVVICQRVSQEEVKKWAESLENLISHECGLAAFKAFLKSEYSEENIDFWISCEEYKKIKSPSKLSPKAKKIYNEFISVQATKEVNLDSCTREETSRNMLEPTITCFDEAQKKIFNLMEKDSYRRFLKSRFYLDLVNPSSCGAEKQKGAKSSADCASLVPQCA
RGS4 act = potentiators or activators of RGS4. 310,000 tested, 0.92% active. B-score at 10 µM. HEK293 M3R/inducible RGS4, carbachol calcium flux Fluo4; hits give low values. AID 463111;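 active = B-score of the integrated calcium signal more than 4 SD below the library mean, with starting fluorescence not abnormally high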;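 also: negative B-score means reduced calcium response which marks RGS4 activation or potentiation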
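Test system: HEK293 cells with stable M3R and inducible RGS4; also added: carbachol at ECmax as muscarinic agonist stimulus; schedule: dye loading 30 min 37 °C, buffer rest 30 min RT; technique: kinetic calcium fluorescence imaging with Fluo4-AM dye, 2 µM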
MrgX1 antag conf = human MrgX1 receptor antagonism, re-confirmation screen | shares compounds with MrgX1 antag | MrgX1-HEK293, BAM8-22 calcium flux, Fluo-4; hits give low values | AID 602420 | remaining BAM8-22 calcium response % of control (hits give low values), % at 10 µM | 2,300 tested, 19% active;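 active = remaining agonist calcium response no higher than 100% minus 3 SD of agonist-only control wells, with starting fluorescence near control levels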;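 also: agonist BAM8-22 given at a near maximal EC90 to ECmax level; peak minus minimum fluorescence divided by baseline after agonist addition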
HEK293 Ca flux = activity in parental HEK293 cells lacking MrgX1 | 4,000 tested, 2% active | AID 624111 | Fluo-4 calcium fluorescence, FDSS | fluorescence ratio F(max-min)/F0 at 10 µM | shares compounds with MrgX1 antag;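 active = duplicate-averaged calcium fluorescence ratio at least three times the standard deviation of buffer wells, a nonspecific response in parental cells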
HEK293 Ca counter = activity in parental HEK293 cells without MrgX1 | AID 624114 | 4,000 tested, 0.4% active | parental HEK293 calcium flux, Fluo-4 fluorescence ratio; hits give high values | shares compounds with MrgX1 antag | fluorescence ratio F(max-min)/F0 at 10 µM;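 active = calcium fluorescence ratio, averaged over duplicates, at least 3 SD of the buffer-well ratio, meaning a nonspecific response in receptor-free cells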;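 also: untransfected parental HEK293 lacking MrgX1 used as counterscreen for MrgX1 allosteric activators; fluorescence change taken during the second addition on a kinetic imager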
HEK293 Ca cntr2 = MrgX1 activator counter-screen hit in parental HEK293 cells | AID 624115 | Fluo-4 calcium fluorescence (FDSS); hits give high values | 4,000 tested, 8.7% active | fluorescence ratio F(max-min)/F0 at 10 µM | shares compounds with MrgX1 antag;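 active = calcium fluorescence ratio at least three times the spread of buffer wells, meaning a non-specific response in parental cells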
Numbers stand for hits; - = inactive; . = no result given. Most compounds without a hit are left out; they make up all but 3.5% or so of the library.

SMILES | MrgX1 PAM | MrgX1 agonist | MrgX1 antag | RGS4 block | RGS4 act | MrgX1 antag conf | HEK293 Ca flux | HEK293 Ca counter | HEK293 Ca cntr2
O=C(NNC(=S)NC(=O)c1cccs1)c1ccc(O)cc1 | - | - | - | - | - | . | . | . | .
N#Cc1ccc(CSc2nnc(NC(=O)CCc3nc4ccccc4c(=O)[nH]3)s2)cc1 | - | - | - | - | - | . | . | . | .
O=C(CSc1nncc2ccccc12)Nc1cccc(O)c1 | - | - | - | - | - | . | . | . | .
CSCCC1COC(c2cccs2)=N1 (centres undefined) | - | - | - | - | - | . | . | . | .
CC(C)(C)C1CCC2(CC1)CC(=O)c1ccccc1O2 (centres undefined) | - | - | - | - | - | . | . | . | .
COC(=O)C1=NNC2C(=O)N(c3ccc(C)cc3)C(=O)C12 (centres undefined) | - | - | - | - | - | . | . | . | .
Cc1csc(NC(=O)c2nc3nc(C)cc(C)n3n2)n1 | - | - | -5.4 | - | - | - | - | - | -
CCNc1nc(NCC)n2c(SCC(=O)Nc3ccccc3Cl)nnc2n1 | - | - | -8.6 | - | - | - | - | - | -
CCc1nnc(NC(=O)CSc2n[nH]c(-c3ccccc3O)n2)s1 | - | - | - | - | - | . | . | . | .
CC(C)CC(C(=O)NCC1CCCO1)N(C(=O)Cn1nnc(-c2ccc(F)cc2)n1)c1ccccc1F (centres undefined) | - | - | - | - | - | . | . | . | .
Cc1ccc(C(=O)NCc2ccco2)cc1 | - | - | -5.3 | - | - | - | - | - | -
Cc1c(C(=O)O)[nH]c2c1C(=O)CC(c1ccc(Cl)cc1)C2 (centres undefined) | - | - | -4.5 | - | - | - | - | - | -
O=C(CCCn1c(SCc2cccc(F)c2)nc2ccccc2c1=O)NCC1CCCO1 (centres undefined) | - | - | -5.2 | - | - | - | - | - | -
CCCCNC(=S)Nc1ccc(SC(F)F)cc1 | - | - | -6.9 | - | - | - | - | - | -
Cc1cc(C)n2ncc(C(=O)Nc3cccc(O)c3)c2n1 | - | - | -5.9 | - | - | - | - | - | -
Cc1cccc(CNC(=O)Cn2ccc3cc(S(=O)(=O)N4CCCC4)ccc32)c1 | - | - | -6.79 | - | - | - | - | - | -
COc1ccc(C(=O)c2sc(Nc3ccccc3)nc2N)cc1OC | - | - | - | - | - | . | . | . | .
COc1ccccc1Nc1nc2ccccc2n1C | - | - | -4.8 | - | - | - | - | - | -
C=CCn1c(CC(=O)OC)csc1=Nc1ccc(C(C)=O)cc1 | - | - | -5.19 | - | - | - | - | - | -
Cc1ccc(NC(=O)c2ccccc2OCC(=O)Nc2cccc(Cl)c2C)nc1 | - | - | - | - | - | . | . | . | .
Cc1ccc(-n2c(=O)cc(N3CCCCCC3)[nH]c2=O)cc1 | - | - | -7.7 | - | - | - | - | - | -
Cc1ccc(S(=O)(=O)N2CCCC2CNC(=O)C(=O)NCc2ccccn2)cc1 (centres undefined) | - | - | -7.1 | - | - | - | - | - | -
Cc1cc(N2CCOCC2)n2ncc(-c3ccccc3)c2n1 | - | - | - | - | - | . | . | . | .
O=C(O)c1ccccc1SCC(=O)N1c2ccccc2Sc2ccccc21 | - | - | - | - | - | . | . | . | .
O=C(Nc1ccccc1F)C(=O)c1cn(CC(=O)N2CCCCC2)c2ccccc12 | - | - | -5 | - | - | - | - | - | -
SMILES | MrgX1 PAM | MrgX1 agonist | MrgX1 antag | RGS4 block | RGS4 act | MrgX1 antag conf | HEK293 Ca flux | HEK293 Ca counter | HEK293 Ca cntr2
O=C(c1cc2cc(F)ccc2[nH]1)N1CCC(Cc2ccccc2)CC1 | - | - | - | - | - | . | . | . | .
COc1ccccc1N=Cc1c(C)c(C#N)c2[nH]c3ccccc3n2c1=O | - | - | -6.2 | - | - | - | - | - | -
CCOn1c(=O)c(-c2ccc(OC)cc2)[n+]([O-])c2ccccc21 | - | - | - | - | - | . | . | . | .
O=C(CCCn1cc([N+](=O)[O-])cn1)N1CCCCC1 | - | - | - | - | - | . | . | . | .
CCOC(=O)COc1ccc(S(=O)(=O)NCC2CCCO2)cc1 (centres undefined) | - | - | -4.72 | - | - | - | - | - | -
O=C(COc1cccc(NC(=O)c2cccs2)c1)c1ccc(F)cc1 | - | - | -4.9 | - | - | - | - | - | -
O=C(N=C1SC2CS(=O)(=O)CC2N1c1ccccc1)C1CCCCC1 (centres undefined) | - | - | - | - | - | . | . | . | .
COc1ccccc1C1C=C(c2ccc(C)cc2)Nc2nnnn21 (centres undefined) | - | - | - | - | - | . | . | . | .
CN(CC(=O)Nc1cccc(C#N)c1)Cc1ccc(Cl)cc1 | - | - | - | - | - | . | . | . | .
Cc1cc(C2N=C(N)Nc3nc4ccccc4n32)c(C)n1-c1ccccc1Cl (centres undefined) | - | - | -5.54 | - | - | - | - | - | -
COc1ccc(N2CC(C(=O)Nc3cccc(OC(C)C)c3)CC2=O)cc1 (centres undefined) | - | - | - | - | - | . | . | . | .
COc1cc(C(=O)NCc2nnc(SCC(=O)NC3CCCC3)o2)cc(OC)c1OC | - | - | - | - | - | . | . | . | .
COc1ccccc1CNC(=O)C(=O)NCC1CCCN1S(=O)(=O)c1cccs1 (centres undefined) | - | - | -4.8 | - | - | 83% | - | - | -
O=C(NCCN1CCOCC1)c1cccn2c(=O)c3c4c(sc3nc12)CCCC4 | - | - | - | - | - | . | . | . | .
COc1ccc2c(c1)[nH]c1c(N3CCSCC3)ncnc12 | - | - | -12 | - | - | 50% | - | - | -
N#CC(C(=O)NC1CC1)c1nc2ccccc2nc1N1CCCC1 (centres undefined) | - | - | - | - | - | . | . | . | .
CN1CCN(C2=Nc3c(Cl)cc(Cl)c4cccc2c34)CC1 | - | - | -5.82 | - | - | - | - | - | 48.6
COc1ccc(N=Cc2ccc(-c3ccccc3)o2)cc1 | - | - | -5.99 | - | - | - | - | - | -
CCn1nc(C)c(CNC(=O)C2CCC(=O)N(Cc3ccc(Cl)cc3)C2)c1C (centres undefined) | - | - | - | - | - | . | . | . | .
Cc1cc(-c2ccc(S(=O)(=O)N3CCCCC3)s2)on1 | - | - | - | - | - | . | . | . | .
COc1ccccc1N=c1oc2cc(O)ccc2cc1C(N)=O | - | - | - | - | - | . | . | . | .
